# Screening results as filed in PubChem BioAssay.
# PRMT1 FP inh – blocks human protein arginine methyltransferase 1; Q99873; actives 1.3% (n = 370,000); inhibition, % at 2.79 µM; recombinant PRMT1, activity-based probe fluorescence polarization;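 active = inhibition above about 21% made by adding two undisclosed values, limit read from the data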
# mABHD4 FP – inhibitors of mouse ABHD4; Q8VD66; purified mABHD4, FP-Rh probe fluorescence polarization; inhibition, % at 8.92 µM; actives 0.54% (n = 370,000); AID 720543;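 active = inhibition exceeding the mean over every tested compound plus 3 SD, cut at about 30% in these data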;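 also: 0% = plate median of compound wells and 100% = S159A mutant with DMSO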
#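 assay system = mABHD4 protein | compound dosing = single nominal dose of 8.92 µM, 0.89% DMSO final | read-out basis = percent inhibition of probe binding, normalized to plate controls | schedule = Enzyme–compound pre-incubation 45 min, then probe 60 min, both 25 °C | detection = fluorescence polarization, excitation 525 nm, emission 598 nm, BODIPY TMR filters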
# HTRA1 inhibitor – inhibitors of human serine peptidase HTRA1; inhibition, % at 5.96 µM; AID 504803; recombinant HTRA1, FP-rhodamine activity-based probe, fluorescence polarization; actives 0.5% (n = 340,000); in the data active = inhibition above about 36%;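 also: 0% = enzyme with DMSO and 100% = wells lacking enzyme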
# SIAE primary – blocks human sialic acid acetylesterase; Q9HAT2; SIAE FP-Rh probe binding, fluorescence polarization; inhibition, % at 9.66 µM; actives 0.69% (n = 370,000); AID 1053197;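 active = inhibition above a cutoff: mean of compounds within the control limits plus 3 SD of those, cut at about 17% in these data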;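 also: 0% = plate median of compound wells and 100% = probe without SIAE protein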
# Target sequence (Q9HAT2 whole entry, looked up): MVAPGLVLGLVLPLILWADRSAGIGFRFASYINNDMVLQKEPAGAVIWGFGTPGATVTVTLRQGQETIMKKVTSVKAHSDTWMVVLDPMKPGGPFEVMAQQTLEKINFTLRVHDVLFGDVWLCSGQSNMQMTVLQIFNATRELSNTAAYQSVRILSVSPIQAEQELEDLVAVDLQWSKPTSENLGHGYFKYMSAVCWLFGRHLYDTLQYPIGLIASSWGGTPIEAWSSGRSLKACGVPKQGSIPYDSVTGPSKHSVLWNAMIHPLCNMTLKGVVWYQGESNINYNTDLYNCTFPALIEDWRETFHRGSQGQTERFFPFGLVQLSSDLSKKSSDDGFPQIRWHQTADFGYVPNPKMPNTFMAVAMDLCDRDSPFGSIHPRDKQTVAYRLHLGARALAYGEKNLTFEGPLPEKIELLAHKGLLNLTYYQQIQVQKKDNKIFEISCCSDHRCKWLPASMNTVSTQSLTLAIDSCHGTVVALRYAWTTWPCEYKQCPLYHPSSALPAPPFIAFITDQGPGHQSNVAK
# TCR CD3 inh – human TCR-CD3 binding inhibition | TAMRA-labeled TCR probe fluorescence, biochemical | AID 651800 | inhibition, % at 9.4 µM | actives 0.37% (n = 360,000);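 also: recombinant mutant TCR 2C K166C tagged with TAMRA read by polarization; 0% = receptor in buffer alone and 100% = receptor with positive control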
# BSA probe FL – counter-screen for TCR-CD3 interaction inhibitors: BSA probe; shares compounds with TCR CD3 inh; TAMRA-labeled BSA probe fluorescence counterscreen; inhibition, % at 9.4 µM; actives 10% (n = 1,200); in the data active = inhibition above about 23%;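 also: 0% = buffer low control and 100% = reference high control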
# TCR-CD3 inh conf – TCR-CD3 interaction inhibition, confirmation; shares compounds with TCR CD3 inh; TAMRA-labeled TCR probe fluorescence binding assay; inhibition, % at 9.4 µM; actives 48% (n = 1,200); AID 652036
# Numbers without * were called inactive; nt = no result shown. This is a sample that favours compounds with a hit; in the whole collection about 2.5% have one here. Rule as the data show it, unless noted: active = inhibition above about 19%; inactive = the rest.
SMILES,PRMT1 FP inh,mABHD4 FP,HTRA1 inhibitor,SIAE primary,TCR CD3 inh,BSA probe FL,TCR-CD3 inh conf
CCOc1ccc2[nH]c(=O)c(CN(CCO)C(=O)c3ccc(F)cc3)cc2c1,-3,5,-3,2,4,nt,nt
Cc1cccc(C)c1NC(=O)CN1C(=O)NC(C)(CCc2ccccc2)C1=O (stereo not given),-1,-2,2,-1,59*,4,6
CC1=C(C(=O)OCc2ccccc2)N2C(=O)[C@@H](NC(=O)COc3ccccc3)[C@H]2SC1,-2,-6,-6,-2,-4,nt,nt
O=C(CSc1nc2cc(Cl)ccc2c(=O)n1Cc1ccco1)Nc1ccc(S(=O)(=O)N2CCOCC2)cc1,5,-55,-27,-47,20*,13,26*
O=C(N/N=C/c1cc([N+](=O)[O-])cc([N+](=O)[O-])c1O)/C(=C\c1cccs1)NC(=O)c1ccccc1,3,29,23,3,47*,-2,45*
O=C(CSc1nc2ccccc2[nH]1)Nc1ccc(N2CCOCC2)cc1,2,0,5,1,6,nt,nt
COc1ccccc1-c1nnc(SCC(=O)N2CCCC2)o1,-3,1,-8,8,21*,1,19
COC(=O)[C@@]12CCCCC=C1N(CCc1ccc(Cl)cc1)C(=O)[C@H]2CC(=O)NCCc1ccccc1OC,2,-1,nt,-5,nt,nt,nt
C/C=C(/C)C(=O)Nc1cccc(C2=NOC3(C2)C[C@@H](C(N)=O)N(C(=O)c2ccc(OC)cc2)C3)c1 (stereo not given in full),1,1,-5,15,38*,3,4
Cc1oc2c(CN3CCCCC3C)c(O)ccc2c(=O)c1-c1ccccc1 (stereo not given),-8,2,0,0,-2,nt,nt
NC1=NC[C@H](Cc2ccc(O)cc2)N1CCc1cccc(F)c1,0,5,-5,7,33*,2,5
Cc1cccc(NC(=S)NCCc2ccccc2)c1C,-4,0,-7,-1,3,nt,nt
CC1(C)CC(=O)C(N=Nc2ccc3ncsc3c2)=C(O)C1,4,3,9,5,5,nt,nt
COc1ccc(CC(=O)NNC(=S)NC(=O)c2cccnc2)cc1,6,5,5,2,26*,-3,17
C=CCN(c1ccccc1)S(=O)(=O)c1ccc2c(c1)oc(=O)n2C,-1,4,-7,-4,64*,3,6
COc1ccc(C(=O)Nc2nnc(CC(=O)N/N=C/c3ccc(O)cc3O)s2)cc1,7,-3,7,10,23*,-6,35*
Cc1n[nH]c(=S)n1/N=C/c1c(O)ccc2ccccc12,1,5,6,5,30*,-4,18
CC1=C(C)C(=O)C(N2CCOCC2)=CC1=O,-2,12,1,-2,13,nt,nt
Cc1c(C#N)c(N)nc2c3c(sc12)NC(=O)CC3c1ccc(Cl)cc1 (stereo not given),0,8,-16,13,2,nt,nt
COc1ccccc1CNC(=O)COC(=O)c1ccco1,-2,-10,4,-18,2,nt,nt
CN(Cc1ccccc1)C(=O)OCc1cn(Cc2ccc(F)cc2)nn1,-2,2,nt,-2,nt,nt,nt
O=C(NNC(=O)OCc1ccccc1)OCc1ccccc1,1,9,3,13,111*,-8,-3
CCOc1ccc(C(=O)Nc2cc(-c3nc4ccccc4[nH]3)ccc2Cl)cc1[N+](=O)[O-],-1,-50,-48,-78,25*,20,40*
CC(Sc1ccc(Cl)cc1)C(=O)N(C)CC(=O)Nc1ccc(N2CCOCC2)cc1 (stereo not given),0,2,-1,3,3,nt,nt
Oc1ccccc1-c1cnc2cccnn12,-2,4,nt,4,24*,-2,-1
SMILES,PRMT1 FP inh,mABHD4 FP,HTRA1 inhibitor,SIAE primary,TCR CD3 inh,BSA probe FL,TCR-CD3 inh conf
Cc1ccc(S(=O)(=O)N(C)CC(=O)Nc2cc(C)ccn2)cc1,-1,-1,-2,1,4,nt,nt
COc1ccc(/C=N/NC(=O)C(=O)/C=C2\NC3(CCCC3)Cc3ccccc32)cc1,3,-23,-78,-19,-2,nt,nt
CCN(C(=O)CSc1nnc(-c2cccc(F)c2)n1N)c1c(N)n(Cc2ccccc2)c(=O)[nH]c1=O,16,0,-1,-6,0,nt,nt
COCC(=O)Nc1cc(Cl)ccc1C,-3,-1,-9,7,3,nt,nt
CCCCOc1ccc([N+](=O)[O-])cc1C(=O)O,4,6,-2,1,-3,nt,nt
Cc1cc(C(=O)N/N=C/c2c(CO)cnc(C)c2O)c2ccccc2n1,-2,5,-4,-4,23*,-13,10
O=C(NCc1cccnc1)c1cccc(S(=O)(=O)Nc2cccc(Cl)c2)c1,0,-9,-6,1,-8,nt,nt
CCOC(=O)C1CCCN(C(=O)c2cc(-c3ccco3)nc3ccccc23)C1 (stereo not given),20,11,26,9,21*,-12,15
CNC(=S)NNC(=O)c1cccn(Cc2cccc(C(F)(F)F)c2)c1=O,-4,3,5,5,26*,-1,25*
O=[N+]([O-])c1cc(C(F)(F)F)ccc1NC1CCN(Cc2ccccc2)CC1,-4,-2,nt,2,39*,10,4
O=[N+]([O-])c1ccc(COc2cccc(CNc3ccc(F)cc3)c2)cc1,2,-10,-7,0,-1,nt,nt
C=CCn1c(SCC(=O)NCc2ccco2)nnc1C1CCCCC1,-4,-6,4,-1,20*,3,-1
CCCCN(C(=O)c1cccc(-n2cccc2)c1)c1c(N)n(CCCC)c(=O)[nH]c1=O,16,0,-10,-2,39*,-9,10
CCOC(=O)C(CC)/C(C)=N\NC(=O)c1ccccc1O (stereo not given),0,9,31,6,35*,22,38*
O=C(O)c1ccccc1/C=N/NC(=O)c1cc(-c2ccco2)nc2ccccc12,15,11,20,11,20*,-8,25*
O=C(NCc1ccccc1F)C1CC(=O)N(Cc2ccco2)C1 (stereo not given),0,-9,5,0,42*,3,2
O=C(CSc1nnc(COc2ccccc2)o1)Nc1ccc(F)cc1,-2,4,-7,7,3,nt,nt
CC[C@@H](C)C(N)c1cn([C@@H](CCC(=O)O)C(=O)N2CCNCC2)nn1 (stereo not given in full),3,1,10,0,4,nt,nt
CCCCCCCCCC1(CC(=O)OCC)SCCN1C(N)=O (stereo not given),7,-23,-10,-7,4,nt,nt
COC(=O)Nc1ccc(S(=O)(=O)NNC(=O)c2c(O)c3ccccc3n(C)c2=O)cc1,-2,3,2,-32,56*,-3,25*
